Assay outcomes from PubChem BioAssay.
Only a selection was taken, and hits are over-represented in it overall.
XBP1 UPR activ – activators of adaptive arm of unfolded protein response (XBP1). CHO-XBP1 luciferase reporter, IRE1-XBP1 UPR activation, luminescence; percent of tunicamycin response, DMSO as zero. AID 463104. actives 0.33% (n = 330,000). activation, % at 20 µM;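 active means versus positive control, 20 µM dose yields 30% or more activation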;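 further: 100% = tunicamycin at 10 µg/mL and 0% = DMSO only wells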
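Material: CHO-XBP1 cells stably carrying IRE1-XBP1-driven luciferase reporter | Medium: F12 with 10% serum | Compound dosing: 20 µM single concentration, DMSO 1% | Incubation: Overnight seeding at 37 °C, 6 h compound treatment at 37 °C | Detection: Steady-Glo luminescence read | Read-out basis: % activation of reporter signal versus tunicamycin and DMSO controls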
iPSC survival up – increases survival of single human iPS cells | hiPSC single-cell survival, ATPlite luminescence; 100% = ROCK inhibitor wells, 0% = DMSO | survival enhancement, % at 20 µM | actives 0.044% (n = 360,000); in the data active means survival enhancement above about 18%;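 further: cells exposed to compounds for 16 hours before the ATP read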
CHOP UPR activ – activators of apoptotic arm of unfolded protein response (CHOP); activation, % at 10 µM; AID 449763; CHO-CHOP luciferase reporter, UPR activation, luminescence; percent of tunicamycin response over DMSO baseline; actives 0.34% (n = 330,000);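 active means at 10 µM dose, activation of 40% or more, normalized to positive control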;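 further: 100% = tunicamycin at 10 µg/mL and 0% = DMSO alone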
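assay system = CHO CHOP reporter cells | amount = 500 CHO-CHOP cells per well | buffer or medium = F12 with 10% FBS | incubation = 16-18 h cell attachment, then 6 h compound exposure, 37 °C | detection = luminescence read with Steady-Glo | read-out = percent activation relative to tunicamycin control | controls = tunicamycin high control, DMSO low control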
Cardio protect – myocardial damage modulation in H9c2 cells. actives 0.63% (n = 360,000). protection from H2O2 cell death, % at 20 µM. H9c2 cardiomyocytes, H2O2 injury protection, ATPLite, 2 h. AID 588492;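 active means compounds giving at least 50% protection of heart cells from peroxide-induced death in the single-dose screen, raw or plate-pattern-corrected value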;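 further: 0% = DMSO wells with peroxide and 100% = DMSO wells without peroxide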
CHOP inh – inhibitors of CHOP induction in ER stress response; actives 3.8% (n = 220,000); CHO-K1 CHOP-promoter luciferase, tunicamycin-induced, 15-18 h; inhibition, % at 10 µM;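 active means compounds that reduced the stress-induced luciferase reporter signal by more than about 70% of percent inhibition, limit read from the data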;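 further: 0% = tunicamycin plus vehicle and 100% = wells without tunicamycin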
* hit, by the source's call; x = no result given.

SMILES	XBP1 UPR activ	iPSC survival up	CHOP UPR activ	Cardio protect	CHOP inh
C/C(=N\NC(=O)c1cc(C2CC2)nc2ccccc12)c1ccc(O)cc1O	0.9	-0.5	-0.6	50.6*	x
CCn1c(SCC(=O)N(C)c2c(N)n(Cc3ccccc3)c(=O)[nH]c2=O)nnc1-c1cccs1	x	-2.0	x	4.2	x
CCCCC1CC2=C(C(=O)OC(C)(C)O2)C(c2ccc3ccccc3c2)O1 (stereo not given)	x	-0.3	x	-4.8	x
CC(NC(=O)C(=O)N/N=C/c1ccccc1)c1ccccc1 (stereo not given)	2.6	4.5	2.4	9.4	70.9*
COc1ccc(N2C[C@H](CSC)[C@@H](CC(=O)Nc3ccccc3)C2=O)cc1	x	-0.2	x	1.7	x
CC1C(c2ccccc2)N(C)C(c2ccccc2)CC1(O)c1ccc(F)cc1 (stereo not given)	x	-0.3	x	-23.3	84.8*
CC1(C(=O)NS(=O)(=O)C2CC2)CCN(C(=O)COc2ccc(Cl)cc2Cl)C1 (stereo not given)	x	2.1	x	-1.3	x
COc1cc2c(cc1NC(=O)COc1ccccc1OC)oc1ccccc12	5.7	0.4	3.5	-3.0	46.0
Cc1ccc(-c2csc3nc[nH]c(=S)c23)cc1C	0.5	0.1	2.6	79.8*	-0.6
CNc1nc(-c2ccccn2)nnc1-c1ccccc1	0.7	-3.9	-2.0	51.7*	61.8
COc1ccc(-c2cc3nc(C)cc(N4CCN(C(=O)c5ccoc5)CC4)n3n2)cc1	x	-1.2	x	53.9*	x
CCOC(=O)c1ccc(-c2c(-c3ccccc3OC)oc3ccccc23)cc1F	-1.1	-1.3	3.0	-5.9	x
CC1C(=O)N(C)C(=O)c2nc[nH]c21 (stereo not given)	x	x	x	x	1.2
S=C(NCCC1=CCCCC1)Nc1ccc(Cl)cc1	-0.8	-3.5	4.5	-15.0	81.2*
CC(=O)Nc1ccc(S(=O)(=O)NCCC(=O)N2CCc3ccccc32)cc1	-2.4	-0.6	-2.1	-1.5	x
COc1ccc(OC)c(NC(=O)CSc2nc3ccccc3c3nc4ccccc4n23)c1	x	x	x	x	78.2*
Cc1cc(C(=O)NC(C)c2ccc3c(c2)OCO3)cs1 (stereo not given)	1.1	0.9	0.4	9.4	73.7*
CCOc1ccc(Cl)cc1-c1cc(C(=O)Nc2ccc(Br)cc2)[nH]n1	x	1.0	x	-18.5	x
c1ccc(-c2nc(-n3nc4ccccc4n3)nc3ccccc23)cc1	15.5	-0.9	-2.0	-2.3	73.9*
Cc1ccccc1OCC(=O)N/N=C/c1cc2ccccc2nc1Cl	2.4	-2.9	-0.2	-10.7	31.6
CC1CCN(C(=O)c2[nH]cnc2C(=O)NCC(=O)OC(C)(C)C)CC1	-0.8	26.4*	-0.1	8.7	x
CCCCNc1oc(-c2ccc(OC)cc2)nc1S(=O)(=O)c1ccccc1	-0.7	-1.7	1.0	-2.8	71.8*
O=C(CSc1nnc(-c2cc3ccccc3cc2O)n1Cc1ccco1)c1ccc(F)cc1	1.1	-1.6	1.3	-8.3	84.5*
Cc1nnc(C)n1/N=C/c1cc(Br)cc(Br)c1O	-0.6	-1.1	-1.7	77.5*	16.1
CCOC(=O)c1cc2occc2n1CC(=O)Nc1ccc(OC)cc1OC	-3.4	-0.3	-1.2	3.2	84.4*
SMILES	XBP1 UPR activ	iPSC survival up	CHOP UPR activ	Cardio protect	CHOP inh
Cc1nnsc1C(=O)N/N=C/c1ccccc1	6.0	0.1	-0.4	12.8	28.5
O=C(Nc1ccc2c(c1)OCO2)C1COc2ccccc2O1 (stereo not given)	4.4	4.0	4.0	3.4	-4.0
Cc1[nH]n2c(=O)c3c(nc2c1-c1ccc(Cl)cc1)CCC3	1.6	5.2	2.5	54.5*	51.4
O=C(CCCN1C(=O)/C(=C/c2ccccc2OC(F)F)SC1=S)Nc1cccnc1	-2.0	-2.9	0.1	-5.3	x
NC1=NC(=O)/C(=C/c2c(OS(=O)(=O)c3ccc(Cl)cc3)ccc3ccccc23)S1	0.0	-1.1	2.7	-11.8	94.4*
Cc1cccc(C)c1OCc1nnc(NC(=O)CSc2ccc(Cl)cc2)s1	-0.1	7.2	1.9	-0.8	82.9*
CCC(C)n1c(SCc2ccc([N+](=O)[O-])cc2)nc2ccsc2c1=O (stereo not given)	1.5	-0.8	1.8	-2.1	73.7*
CC(=O)Nc1ccc(OCC(=O)NCc2ccccc2)cc1	4.2	-1.1	-1.5	8.3	2.2
